# Laboratory results: ChEMBL document CHEMBL5678798 (Clin Cancer Res, 2009)
# The source made the active and inactive calls. No cut-off for these calls is given here.
# Assays:
# [1] = molecular target: Insulin receptor (Mus musculus) (UniProt P15208); conditions: CD-1, dose 30.0 mg/kg, route po, time 2-24 hrs
# [2] = molecular target: Dual specificity mitogen-activated protein kinase kinase 7 (Homo sapiens) (UniProt O14733); assay: Inhibition of N-terminal GST-tagged recombinant human MKK7beta (2 to end residues) expressed in Escherichia coli at 0.3 uM by filter binding assay relative to control
# Summary of the method: (§1)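 Outsourced single-concentration screen in a commercial panel of 233 protein kinases, run as radiometric filter-binding activity assays. Test agent was tested at 0.3 or 3 µmol/L, as given in each line, from a 10 mmol/L DMSO stock. Activity is expressed as percent inhibition relative to control.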
# [3] = molecular target: MAP kinase-activated protein kinase 5 (Homo sapiens) (UniProt Q8IW41); assay: Inhibition of N-terminal His6-tagged recombinant human full-length PRAK expressed in baculovirus infected Sf21 cells at 3 uM by filter binding assay relative to control
# [4] = molecular target: Vascular endothelial growth factor receptor 2 (Homo sapiens, UniProt P35968); assay: Inhibition of VEGFR2 (unknown origin)
# Sequence of Vascular endothelial growth factor receptor 2 (P35968 whole entry): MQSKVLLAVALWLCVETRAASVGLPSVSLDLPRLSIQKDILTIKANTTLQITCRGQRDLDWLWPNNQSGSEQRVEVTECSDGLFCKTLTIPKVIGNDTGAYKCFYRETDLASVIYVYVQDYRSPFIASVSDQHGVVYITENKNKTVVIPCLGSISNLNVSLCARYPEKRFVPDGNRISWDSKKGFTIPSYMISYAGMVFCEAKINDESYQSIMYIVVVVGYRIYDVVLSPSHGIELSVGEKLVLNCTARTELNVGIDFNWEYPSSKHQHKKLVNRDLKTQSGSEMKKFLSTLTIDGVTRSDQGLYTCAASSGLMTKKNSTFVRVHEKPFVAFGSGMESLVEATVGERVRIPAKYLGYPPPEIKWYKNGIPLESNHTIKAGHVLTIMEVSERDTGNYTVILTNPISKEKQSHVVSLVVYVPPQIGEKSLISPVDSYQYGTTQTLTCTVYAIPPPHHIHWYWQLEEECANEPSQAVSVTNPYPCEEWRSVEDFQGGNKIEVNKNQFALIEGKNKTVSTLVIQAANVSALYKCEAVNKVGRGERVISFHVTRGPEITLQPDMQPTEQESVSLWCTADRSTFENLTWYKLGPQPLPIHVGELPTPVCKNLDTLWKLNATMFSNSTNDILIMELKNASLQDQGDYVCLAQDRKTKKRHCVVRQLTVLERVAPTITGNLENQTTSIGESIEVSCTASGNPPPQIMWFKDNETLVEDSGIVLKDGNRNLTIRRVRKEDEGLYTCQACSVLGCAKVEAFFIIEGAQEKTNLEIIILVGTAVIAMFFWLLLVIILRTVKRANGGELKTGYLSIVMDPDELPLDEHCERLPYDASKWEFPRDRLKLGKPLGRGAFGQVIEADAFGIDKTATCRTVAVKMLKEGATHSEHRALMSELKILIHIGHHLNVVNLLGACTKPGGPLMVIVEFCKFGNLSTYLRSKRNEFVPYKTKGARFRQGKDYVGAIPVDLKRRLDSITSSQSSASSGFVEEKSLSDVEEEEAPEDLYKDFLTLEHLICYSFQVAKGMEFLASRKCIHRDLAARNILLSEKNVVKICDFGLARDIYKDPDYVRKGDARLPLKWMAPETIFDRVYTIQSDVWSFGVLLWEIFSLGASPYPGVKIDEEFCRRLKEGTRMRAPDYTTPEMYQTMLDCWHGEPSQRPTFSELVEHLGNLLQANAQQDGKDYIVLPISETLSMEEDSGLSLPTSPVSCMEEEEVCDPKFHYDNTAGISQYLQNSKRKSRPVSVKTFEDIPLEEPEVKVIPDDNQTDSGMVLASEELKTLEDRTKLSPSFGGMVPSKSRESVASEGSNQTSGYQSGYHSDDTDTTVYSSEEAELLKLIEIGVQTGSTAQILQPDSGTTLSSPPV
# [5] = molecular target: Insulin receptor (Mus musculus) (UniProt P15208); conditions: CD-1, dose 30.0 mg/kg, route po, time 21.0 day
# [6] = molecular target: Tyrosine-protein kinase ABL1 (Homo sapiens, UniProt P00519); assay: Inhibition of N-terminal His6-tagged recombinant human Abl (27 to end residues) expressed in baculovirus infected Sf21 cells by filter binding assay
# Sequence of Tyrosine-protein kinase ABL1 (P00519 whole entry): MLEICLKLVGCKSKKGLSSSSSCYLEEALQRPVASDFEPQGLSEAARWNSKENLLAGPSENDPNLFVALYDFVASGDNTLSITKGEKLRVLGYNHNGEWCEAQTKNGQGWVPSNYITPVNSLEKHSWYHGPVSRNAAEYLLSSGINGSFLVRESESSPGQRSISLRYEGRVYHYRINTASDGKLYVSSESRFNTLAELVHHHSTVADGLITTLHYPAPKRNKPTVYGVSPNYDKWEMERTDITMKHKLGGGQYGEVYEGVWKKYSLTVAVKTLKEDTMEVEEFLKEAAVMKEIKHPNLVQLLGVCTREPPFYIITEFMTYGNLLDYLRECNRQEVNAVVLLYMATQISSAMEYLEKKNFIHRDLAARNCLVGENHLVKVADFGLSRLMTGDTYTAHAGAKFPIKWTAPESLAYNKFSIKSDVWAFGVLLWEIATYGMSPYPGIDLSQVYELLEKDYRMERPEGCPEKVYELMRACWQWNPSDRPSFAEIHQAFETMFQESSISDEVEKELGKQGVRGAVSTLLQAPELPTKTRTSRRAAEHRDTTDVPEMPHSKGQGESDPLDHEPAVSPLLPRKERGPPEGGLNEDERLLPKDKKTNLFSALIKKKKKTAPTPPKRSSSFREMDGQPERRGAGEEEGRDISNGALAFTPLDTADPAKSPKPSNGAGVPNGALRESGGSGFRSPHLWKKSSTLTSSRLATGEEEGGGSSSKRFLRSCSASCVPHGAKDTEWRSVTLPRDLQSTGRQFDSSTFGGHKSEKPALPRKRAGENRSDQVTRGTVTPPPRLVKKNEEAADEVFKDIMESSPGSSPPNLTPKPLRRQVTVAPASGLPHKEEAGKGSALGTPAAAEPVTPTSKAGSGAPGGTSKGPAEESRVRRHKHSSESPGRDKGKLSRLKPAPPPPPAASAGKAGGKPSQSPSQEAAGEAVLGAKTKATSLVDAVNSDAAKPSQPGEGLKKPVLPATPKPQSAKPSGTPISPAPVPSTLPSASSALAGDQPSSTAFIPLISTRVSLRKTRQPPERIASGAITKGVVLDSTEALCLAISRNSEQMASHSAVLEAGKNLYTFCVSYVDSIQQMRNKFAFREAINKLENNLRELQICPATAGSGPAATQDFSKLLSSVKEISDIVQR
# [7] = Inhibition of C-terminal His6-tagged human full length CDK2/N-terminal GST-tagged human full length cyclinA expressed in baculovirus infected Sf21 cells at 0.3 uM by filter binding assay relative to control; conditions: condition cancer
# Summary of the method: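 Run in an outsourced profiling panel of 233 kinases. Each kinase was tested with radiometric filter-binding activity assays at a single inhibitor concentration of 0.3 µmol/L. Inhibitor stock was 10 mmol/L in DMSO. Inhibition is reported as percent relative to control.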
# [8] = test system: COLO 205; assay: Induction of cell cycle arrest in human COLO 205 cells assessed as cells accumulation at S phase at 1 umol/L incubated for 48 hrs by propidium iodide staining based flow cytometric analysis (reference value: 9%); format: functional; conditions: dose 1 µmol/L, at 1 µM
# Summary of the method: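 COLO 205, MCF-7 or NCI-H929 cells seeded in 96-well plates overnight at 37°C, then exposed to DMSO or increasing compound concentrations for 24 or 48 h. Fixed and stained with propidium iodide (Vindelov method), then analysed by flow cytometry for sub-G1, G1, S and G2-M fractions. Experiment repeated twice.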
# [9] = molecular target: Serine/threonine-protein kinase DCLK2 (Homo sapiens) (UniProt Q8N568); assay: Inhibition of N-terminal 6His-tagged recombinant human DCAMKL2 (376 to end residues) expressed in baculovirus infected Sf21 cells at 3 uM by filter binding assay relative to control
# Sequence of Serine/threonine-protein kinase DCLK2 (Homo sapiens) (Q8N568 whole entry): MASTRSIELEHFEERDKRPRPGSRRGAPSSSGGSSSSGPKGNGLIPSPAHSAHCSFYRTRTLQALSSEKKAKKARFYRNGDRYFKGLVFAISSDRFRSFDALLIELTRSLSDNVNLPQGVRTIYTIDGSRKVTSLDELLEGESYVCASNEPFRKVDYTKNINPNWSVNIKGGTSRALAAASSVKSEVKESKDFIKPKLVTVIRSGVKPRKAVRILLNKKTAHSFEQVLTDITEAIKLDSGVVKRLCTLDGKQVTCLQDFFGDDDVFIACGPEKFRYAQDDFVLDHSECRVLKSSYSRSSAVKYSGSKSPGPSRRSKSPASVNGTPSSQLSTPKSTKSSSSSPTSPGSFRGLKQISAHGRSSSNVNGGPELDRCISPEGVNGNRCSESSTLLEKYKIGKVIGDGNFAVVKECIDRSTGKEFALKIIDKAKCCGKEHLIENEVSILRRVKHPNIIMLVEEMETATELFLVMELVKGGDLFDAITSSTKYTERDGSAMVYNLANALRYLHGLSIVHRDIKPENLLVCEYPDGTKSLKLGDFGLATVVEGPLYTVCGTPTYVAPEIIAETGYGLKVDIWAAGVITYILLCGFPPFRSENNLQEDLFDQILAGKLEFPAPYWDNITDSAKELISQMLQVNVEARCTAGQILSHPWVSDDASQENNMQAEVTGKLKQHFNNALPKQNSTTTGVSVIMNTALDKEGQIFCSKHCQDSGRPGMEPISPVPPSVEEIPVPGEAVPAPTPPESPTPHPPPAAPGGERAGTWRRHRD
# Summary of the method: as §1
# [10] = molecular target: Homeodomain-interacting protein kinase 3 (Homo sapiens) (UniProt Q9H422); assay: Inhibition of N-terminal 6His-tagged recombinant human HIPK3 (161 to 562 residues) expressed in baculovirus infected Sf21 cells at 0.3 uM by filter binding assay relative to control
# Summary of the method: as §1
# [11] = test system: L-363; assay: Antiproliferative activity against human L-363 cells assessed as reduction in cell viability after 72 hrs by CellTiter-Glo assay; format: functional, cell-based; conditions: L-363, 72 h
# Summary of the method: (§2)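 Cells seeded in 96-well plates, left overnight at 37°C, then exposed to a range of test concentrations for 72 h. Viability read by CellTiter-Glo luminescence; IC50 from four-parameter curve fit. Lines kept at 37°C, 5% CO2, in recommended growth medium.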
# [12] = molecular target: ALK tyrosine kinase receptor (Homo sapiens) (UniProt Q9UM73); assay: Inhibition of N-terminal His6-tagged recombinant human ALK (1058 to end residues) expressed in baculovirus infected Sf21 cells at 3 uM by filter binding assay relative to control
# Summary of the method: as §1
# [13] = molecular target: Serine/threonine-protein kinase PAK 6 (Homo sapiens) (UniProt Q9NQU5); assay: Inhibition of N-terminal His6-tagged recombinant human PAK6 (382 to end residues) expressed in Sf21 cells at 3 uM by filter binding assay relative to control
# [14] = molecular target: Phosphatidylinositol 4,5-bisphosphate 3-kinase catalytic subunit alpha isoform (Homo sapiens, UniProt P42336); assay: Inhibition of PI3Kalpha (unknown origin)
# [15] = Antiproliferative activity against human SUPM2 cells assessed as reduction in cell viability after 72 hrs by CellTiter-Glo assay; format: functional, cell-based; conditions: SUP-M2, 72 h
# Summary of the method: as §2
# [16] = molecular target: Activated CDC42 kinase 1 (Homo sapiens) (UniProt Q07912); assay: Inhibition of N-terminal GST-tagged recombinant human ACK1 (1 to 389 residues) expressed in baculovirus infected Sf21 cells at 3 uM by filter binding assay relative to control
# Summary of the method: as §1
# [17] = molecular target: Serine/threonine-protein kinase Nek11 (Homo sapiens) (UniProt Q8NG66); assay: Inhibition of 6His-tagged recombinant human full-length NEK11 expressed in baculovirus infected Sf21 cells at 0.3 uM by filter binding assay relative to control
# Summary of the method: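 KinaseProfiler panel of 233 kinases: radiometric filter-binding activity assays with compound at 0.3 or 3 µmol/L. Read-out is percent inhibition.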
# [18] = molecular target: Insulin receptor-related protein (Homo sapiens, UniProt P14616); assay: Inhibition of N-terminal 6His-tagged recombinant human IRR (944 to 1266 residues) expressed in baculovirus infected Sf21 cells by filter binding assay
# [19] = molecular target: LIM domain kinase 1 (Homo sapiens) (UniProt P53667); assay: Inhibition of N-terminal 6His-tagged recombinant human LIMK1 (285 to 638 residues) expressed in baculovirus infected Sf21 cells at 3 uM by filter binding assay relative to control
# Summary of the method: as §1
# [20] = molecular target: Dual specificity mitogen-activated protein kinase kinase 6 (Homo sapiens) (UniProt P52564); assay: Inhibition of N-terminal maltose binding protein-tagged human MKK6 (4 to end residues) expressed in Escherichia coli at 3 uM by filter binding assay relative to control
# Sequence of Dual specificity mitogen-activated protein kinase kinase 6 (Homo sapiens) (P52564 whole entry): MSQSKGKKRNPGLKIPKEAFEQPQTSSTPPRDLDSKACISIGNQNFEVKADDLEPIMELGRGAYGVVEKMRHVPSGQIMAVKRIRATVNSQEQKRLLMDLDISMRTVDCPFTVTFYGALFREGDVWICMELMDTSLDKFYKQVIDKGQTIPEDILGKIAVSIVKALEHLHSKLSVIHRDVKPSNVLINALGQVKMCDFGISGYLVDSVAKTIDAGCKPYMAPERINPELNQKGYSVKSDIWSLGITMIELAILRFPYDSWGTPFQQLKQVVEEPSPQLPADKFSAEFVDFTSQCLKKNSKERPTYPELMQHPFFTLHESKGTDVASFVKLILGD
# [21] = test system: COLO 205; assay: In vivo inhibition of IGF1R in human COLO 205 cells xenografted in IGF1-stimulated po dosed nu/nu CD-1 mouse assessed as reduction in IGF1R phosphorylation pretreated for 4 hrs followed by IGF1 stimulation and measured after 15 min by radioimmunoprecipitation assay; format: functional, organism-based; conditions: dose 1-60 mg/kg, time 4.17 hrs, in the assay text read “measured after 10 min” for “measured after 15 min”
# Summary of the method: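 Female nu/nu CD-1 mice, three per group, bearing ~500 mm3 tumors, given one oral dose of compound or vehicle. At 4 h, 10 µg hIGF-I i.v. via tail vein; saline controls. Tumor and blood taken 10 min later. Tumor lysates in RIPA captured on anti-IGF-IR plates and probed with europium anti-phosphotyrosine. Phospho/total IGF-IR expressed as % of ligand-stimulated control. Blood levels by LC-MS/MS.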
# [22] = Cytotoxicity against HFF cells assessed as reduction in cell viability after 72 hrs by CellTiter-Glo assay; format: toxicity, cell-based; conditions: human
# Summary of the method: as §2
# [23] = In vivo inhibition of IGF1R in mouse NIH-3T3/LISN cells xenografted in IGF1-stimulated nu/nu CD-1 mouse assessed as reduction in IGF1R phosphorylation at 3 umol/L blood compound concentration pretreated for 1 to 72 hrs followed by IGF1 stimulation and measured after 10 min by […] relative to control; format: functional; conditions: dose 3 µmol/L; time 60-4330 min; at 3 µM
# Sequence of Insulin receptor (Mus musculus) (P15208 28-748 limits assumed): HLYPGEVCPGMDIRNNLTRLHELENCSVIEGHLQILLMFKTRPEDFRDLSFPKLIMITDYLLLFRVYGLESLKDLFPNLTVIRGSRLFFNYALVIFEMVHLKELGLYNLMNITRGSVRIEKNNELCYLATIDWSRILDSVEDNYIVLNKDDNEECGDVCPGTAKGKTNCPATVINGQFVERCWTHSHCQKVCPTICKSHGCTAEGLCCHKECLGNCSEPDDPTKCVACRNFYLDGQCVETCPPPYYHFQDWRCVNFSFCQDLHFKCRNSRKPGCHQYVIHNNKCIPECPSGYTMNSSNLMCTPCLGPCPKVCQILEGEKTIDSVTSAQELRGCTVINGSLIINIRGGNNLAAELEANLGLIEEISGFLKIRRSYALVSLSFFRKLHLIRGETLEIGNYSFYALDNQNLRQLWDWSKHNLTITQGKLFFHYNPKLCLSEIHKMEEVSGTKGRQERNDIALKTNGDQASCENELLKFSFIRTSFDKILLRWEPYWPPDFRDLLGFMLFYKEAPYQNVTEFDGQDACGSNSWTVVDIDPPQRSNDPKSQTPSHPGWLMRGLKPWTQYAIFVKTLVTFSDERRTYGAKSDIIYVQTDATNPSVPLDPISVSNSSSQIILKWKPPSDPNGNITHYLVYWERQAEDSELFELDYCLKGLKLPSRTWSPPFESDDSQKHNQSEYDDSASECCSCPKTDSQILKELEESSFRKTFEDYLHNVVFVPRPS
# Sequence of Insulin receptor (Mus musculus) (P15208 753-1372 limits assumed): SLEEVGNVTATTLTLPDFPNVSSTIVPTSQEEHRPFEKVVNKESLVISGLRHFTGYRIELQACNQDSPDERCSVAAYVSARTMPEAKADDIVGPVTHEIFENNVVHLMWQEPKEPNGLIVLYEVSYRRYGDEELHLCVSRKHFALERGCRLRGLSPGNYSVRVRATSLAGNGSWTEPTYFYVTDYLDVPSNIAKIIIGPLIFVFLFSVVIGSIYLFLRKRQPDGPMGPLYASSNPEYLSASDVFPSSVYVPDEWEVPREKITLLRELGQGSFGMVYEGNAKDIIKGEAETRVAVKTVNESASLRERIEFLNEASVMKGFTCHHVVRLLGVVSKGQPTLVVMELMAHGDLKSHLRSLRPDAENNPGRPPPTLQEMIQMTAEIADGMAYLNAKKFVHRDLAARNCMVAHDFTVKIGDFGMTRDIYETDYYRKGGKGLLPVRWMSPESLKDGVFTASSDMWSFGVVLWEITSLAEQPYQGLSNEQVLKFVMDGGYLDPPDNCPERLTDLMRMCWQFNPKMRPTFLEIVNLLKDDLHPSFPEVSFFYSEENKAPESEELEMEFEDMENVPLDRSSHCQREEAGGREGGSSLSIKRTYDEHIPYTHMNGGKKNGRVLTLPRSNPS
smiles,measurement,setting,value
CCc1cc(Nc2nccc(-c3c(-c4ccc(OC)c(C(=O)Nc5c(F)cccc5F)c4)nc4ccccn34)n2)c(OC)cc1N1CCC(N2CCN(S(C)(=O)=O)CC2)CC1,inhibition,[1],inactive
same,inhibition,[2],0%
same,inhibition,[3],35%
same,IC50,[4],3.2 µM
same,inhibition,[5],inactive
same,IC50,[6],4.75 µM
same,inhibition at 0.3 µM,[7],2%
same,Activity,[8],6%
same,inhibition,[9],0%
same,inhibition,[10],1%
same,IC50,[11],0.165 µM
same,inhibition,[12],39%
same,inhibition,[13],0%
same,IC50,[14],> 10 µM
same,IC50,[15],> 30 µM
same,inhibition,[16],34%
same,inhibition,[17],-8%
same,IC50,[18],0.488 µM
same,inhibition,[19],18%
same,inhibition,[20],0%
same,inhibition,[21],Dose-Dependent Effect
same,IC50 at 72 h,[22],> 20 µM
same,inhibition (INH),[23],>90%
